In data set [1] the test system is Osteoclast. The note with it: Rattus norvegicus, Sprague-Dawley, 10 uM.
The next data set is described as follows: cells. The note with it: Rattus norvegicus, Sprague-Dawley, Osteoclast, 120 h, read-out: INH.
The subject of data set [2] is Osteoclast. The experiment in a line: Antiosteoclastogenic activity in Sprague-Dawley rat bone marrow-derived preosteoclasts assessed as inhibition of RANKL/M-CSF-induced osteoclast formation treated on day 1 measured over day 1 to day 3 by TRAP staining. The class given is functional, cell-based. The procedure, abridged: (§1)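 Rat bone-marrow preosteoclasts were cultured with RANKL 50 ng/mL and M-CSF 20 ng/mL. Compound (10 μM) was added during defined day windows, with days 3−5 taken as the late phase. Osteoclasts were scored by TRAP staining as TRAP-positive cells with ≥3 nuclei (N = 3).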

In a further data set the test system is RAW264.7. Briefly: Inhibition of osteoclast formation in mouse RAW264.7 cells. The class given is functional, cell-based.
Data set [3] deals with T1, Tumor necrosis factor ligand superfamily member 11 (Mus musculus) (UniProt O35235).
T1 sequence (whole entry): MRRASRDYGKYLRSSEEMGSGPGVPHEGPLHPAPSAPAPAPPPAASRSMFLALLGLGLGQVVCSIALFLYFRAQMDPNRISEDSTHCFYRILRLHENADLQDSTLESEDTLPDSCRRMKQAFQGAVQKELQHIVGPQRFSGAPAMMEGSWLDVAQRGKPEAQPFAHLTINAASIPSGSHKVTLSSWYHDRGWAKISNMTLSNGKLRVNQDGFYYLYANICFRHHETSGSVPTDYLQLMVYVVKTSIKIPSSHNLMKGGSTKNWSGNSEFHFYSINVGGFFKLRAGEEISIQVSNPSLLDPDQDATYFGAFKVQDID
The experiment in a line: Inhibition of RANKL-induced IKK phosphorylation in mouse RAW264.7 cells at 10 uM preincubated for 2 hrs followed by RANKL induction measured over 60 mins by Western blot analysis. In kind it is cell-based. In outline:
(§2)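 Confluent RAW264.7 cells were pretreated with compound (10 μM) for 2 h, then stimulated with RANKL 50 ng/mL for various times. Lysates (30 μg protein per lane) were run on 10% SDS gels and transferred to PVDF. Blots were probed overnight at 4 °C with antibodies to phospho- and total IKKα/β and p65, with actin as control, followed by HRP secondary antibodies.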
Background: Immunoblotting shows a protein as a band on a membrane.

For data set [4], the system named is Osteoclast. The experiment in a line: Antiresorptive activity in RANKL/M-CSF-stimulated Sprague-Dawley rat bone marrow-derived preosteoclasts assessed as inhibition of osteoclast resorption area at 10 uM treated for 3 days post 5 days RANKL/M-CSF stimulation measured on day 8 by inverted microscopic analysis. The class given is functional. In outline:
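Rat bone-marrow preosteoclasts were seeded at 10⁶ cells/well on resorbable assay plates with RANKL 50 ng/mL and M-CSF 20 ng/mL for 5 days. Both factors were then removed and compound was added for another 3 days. Cells were stripped with 1 N NaOH, and resorbed areas were photographed under an inverted microscope and quantified by image analysis.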

Data set [5] can be described thus: Cytotoxicity against cranium-derived preosteoblasts (unknown origin) assessed as inhibition of bone mineralized nodule formation after 2 weeks by alizarin red staining assay in presence of beta-glycerophosphate and L-ascorbic acid. In kind it is cell-based. The note with it: osteoblast, 336 h. The procedure, abridged: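 Cranium-derived preosteoblasts were grown in α-MEM with 10% FBS. Mineralisation was induced with 10 mM β-glycerophosphate and 50 μg/mL L-ascorbic acid, with or without compound, for 2 weeks. Cells were fixed in ice-cold 75% ethanol for 30 min and stained with 40 mM alizarin red (pH 4.2). Stain was quantified at 550 nm against a standard curve.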

Data set [6] concerns Mus musculus. Briefly: Antiosteoporosis activity in ovariectomized ICR mouse assessed as inhibition of ovariectomy-induced reduction of trabecular thickness at 10 mg/kg, sc administered for 5 days/week for 30 days measured on day 30 by microcomputed tomographic analysis. In kind it is functional, organism-based. The note with it: Trabecula. In outline:
(§3)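 Female ICR mice (12 weeks old) were bilaterally ovariectomized or sham-operated. Starting 2 days post-surgery, they were dosed s.c. at 10 mg/kg, 5 days/week, or given vehicle for 30 days. Tibiae were fixed in 4% paraformaldehyde and scanned by μCT. BV/TV, Tb.N and Tb.Th were quantified 0.5−1.5 mm distal to the proximal growth plate.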

Data set [7] in a line: Cytotoxicity against Sprague-Dawley rat bone marrow-derived preosteoclasts assessed as cell viability at 10 uM incubated for 5 days measured on day 8 by MTT assay in presence of M-CSF. In kind it is cell-based. The settings on record: osteoclast, 120 h. The procedure, abridged:
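Nonadherent bone-marrow preosteoclasts were seeded at 10⁶ cells/well with M-CSF 20 ng/mL for 3 days, then treated with compound for another 5 days. After washing, cells were given MTT at 0.5 mg/mL in α-MEM for 60 min at 37 °C. Formazan was dissolved in DMSO and absorbance read at 550 nm.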

Data set [8] relates to Osteoclast. Briefly: Antiosteoclastogenic activity in Sprague-Dawley rat bone marrow-derived preosteoclasts assessed as inhibition of RANKL/M-CSF-induced osteoclast formation treated on day 3 post RANKL/M-CSF induction measured over day 3 to day 5 by TRAP staining. In kind it is functional, cell-based. The procedure, abridged: as §1
Data set [9] deals with Mus musculus. The experiment in a line: Antiosteoporosis activity in ovariectomized ICR mouse assessed as inhibition of ovariectomy-induced reduction of trabecular bone number at 10 mg/kg, sc administered for 5 days/week for 30 days measured on day 30 by Hematoxylin and eosin staining. In kind it is functional, organism-based. The note with it: Trabecula. The procedure, abridged:
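Ovariectomized or sham-operated female ICR mice were dosed s.c. at 10 mg/kg, 5 days/week, for 30 days. Tibiae taken on day 30 were fixed in 4% paraformaldehyde at 4 °C for 48 h and decalcified in 10% Na2EDTA at 4 °C for 14 days. They were then paraffin-embedded, cut longitudinally at 4 μm and stained with hematoxylin−eosin.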

The test system of data set [10] is Mus musculus. Briefly: Antiosteoporosis activity in ovariectomized ICR mouse assessed as inhibition of ovariectomy-induced reduction of trabecular bone volume relative to tissue volume at 10 mg/kg, sc administered for 5 days/week for 30 days measured on day 30 by microcomputed tomographic analysis. The settings on record: Trabecula. In kind it is functional, organism-based. The procedure, abridged:
as §3

Data set [11] has as its target Transcription factor p65 (Mus musculus) (UniProt Q04207). The experiment in a line: Inhibition of RANKL-induced P65 phosphorylation in mouse RAW264.7 cells at 10 uM preincubated for 2 hrs followed by RANKL induction measured over 60 mins by Western blot analysis. The class given is cell-based. The procedure, abridged:
as §2

Data set [12] has as its system Mus musculus. The experiment in a line: Antiosteoporosis activity in ovariectomized ICR mouse assessed as inhibition of ovariectomy-induced reduction of trabecular bone number at 10 mg/kg, sc administered for 5 days/week for 30 days measured on day 30 by microcomputed tomographic analysis. In kind it is functional, organism-based. The settings on record: Trabecula. In outline:
as §3

Data set [13] is described as follows: Cytotoxicity against cranium-derived preosteoblasts (unknown origin) assessed as effect on cell viability after 24 hrs by MTT assay. The settings on record: osteoblast. In kind it is cell-based. The procedure, abridged:
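Osteoblasts were plated for 24 h, then exposed to compound for another 24 h. Viability was measured by MTT at 0.5 mg/mL in α-MEM for 60 min at 37 °C, with DMSO solubilisation and absorbance at 550 nm.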
A general note: Tetrazolium assays rely on reduction of a dye to a coloured formazan, in cell work by metabolically active cells.

In data set [14] the target is T1, Tumor necrosis factor ligand superfamily member 11 (Mus musculus). The experiment in a line: Antiosteoclastogenic activity in ICR mouse bone marrow-derived preosteoclasts assessed as inhibition of RANKL/M-CSF-induced osteoclast formation at 10 uM after 5 days by TRAP staining. The class given is functional, cell-based. In outline:
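They were plated at 10⁶ cells/well with RANKL (50 ng/mL), M-CSF (20 ng/mL) and compound for 5 days. Cells were fixed in 4% paraformaldehyde and TRAP-stained for 1 h at 37 °C. TRAP-positive cells with ≥3 nuclei were counted as osteoclasts.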

The subject of data set [15] is Osteoclast. The experiment in a line: Effect on osteoclast formation from RANKL/M-CSF-stimulated Sprague-Dawley rat bone marrow-derived preosteoclasts at 10 uM treated for 3 days post 5 days RANKL/M-CSF stimulation measured on day 8 by inverted microscopic analysis relative to control. The class given is functional, cell-based.
For data set [16], the system named is Mus musculus. The experiment in a line: Antiosteoporosis activity in ovariectomized ICR mouse assessed as inhibition of ovariectomy-induced osteocalcin level in serum at 10 mg/kg, sc administered for 5 days/week for 30 days measured on day 30 by enzyme immunoassay. The class given is functional, organism-based. The procedure, abridged: (§4)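 Twelve-week-old female ICR mice were bilaterally ovariectomized under isoflurane, with sham-operated controls. From 2 days after surgery, mice received s.c. compound or vehicle 5 days/week for 30 days. On day 30, serum was prepared by centrifugation at 1500g for 15 min. CTx was measured with a RatLaps EIA (N = 8) and osteocalcin with a Rat-MID osteocalcin EIA (N = 9).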

Data set [17] concerns Mus musculus. Briefly: Antiosteoporosis activity in ovariectomized ICR mouse assessed as inhibition of ovariectomy-induced C-terminal telopeptides of type-1 collagen level in serum at 10 mg/kg, sc administered for 5 days/week for 30 days measured on day 30 by enzyme immunoassay. The class given is functional, organism-based. The procedure, abridged:
as §4

Calls of active or inactive are those of the source. The calls are words filed in the database; no cut-off is given here.

Sequence of Transcription factor p65 (Mus musculus) (Q04207 whole entry): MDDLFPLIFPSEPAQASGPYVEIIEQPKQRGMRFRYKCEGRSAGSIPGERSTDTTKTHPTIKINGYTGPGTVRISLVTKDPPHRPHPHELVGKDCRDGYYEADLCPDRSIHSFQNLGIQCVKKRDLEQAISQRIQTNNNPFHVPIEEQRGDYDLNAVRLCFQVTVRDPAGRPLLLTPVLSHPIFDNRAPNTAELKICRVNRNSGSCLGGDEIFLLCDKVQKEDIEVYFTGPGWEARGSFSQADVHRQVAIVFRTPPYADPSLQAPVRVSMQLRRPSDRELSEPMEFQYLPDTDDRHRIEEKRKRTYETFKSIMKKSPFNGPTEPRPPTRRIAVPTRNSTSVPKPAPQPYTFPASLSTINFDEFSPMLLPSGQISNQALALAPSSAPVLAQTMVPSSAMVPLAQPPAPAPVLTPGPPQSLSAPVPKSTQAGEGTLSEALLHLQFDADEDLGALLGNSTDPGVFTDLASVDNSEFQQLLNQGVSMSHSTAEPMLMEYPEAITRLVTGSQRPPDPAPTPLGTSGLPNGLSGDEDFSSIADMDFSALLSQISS

For `NCCCC(O)(P(=O)(O)O)P(=O)(O)O`, the inhibition entry in the data set on Osteoclast [1] was “Active”.

With `CC(=O)c1ccc(-c2nn(Cc3ccccc3)c3ccccc23)o1`, in “cells”, the inhibition at 10 µM stood at 20%.

Regarding `O=C(O)c1ccc(-c2nn(Cc3ccccc3)c3ccccc23)o1`, the inhibition at 10 µM in “cells” turned out to be 20%.

In the case of `CC(C)(C)C(=O)OCc1ccc(-c2nn(Cc3ccccc3)c3ccccc23)o1`, in the data set “cells”, the inhibition at 10 µM worked out at 20%.

Consider `OCCc1ccc(-c2nn(Cc3ccccc3)c3ccccc23)o1`, for which the inhibition at 10 µM in “cells” turned out to be 20%.

Take `CC(=O)OCc1ccc(-c2nn(Cc3ccccc3)c3ccccc23)o1`: in “cells”, the inhibition at 10 µM worked out at 20%.

As for `CON(C)C(=O)c1ccc(-c2nn(Cc3ccccc3)c3ccccc23)o1`, in the data set “cells”, the inhibition at 10 µM was 20%.

Turning to `CN(C)CCOC(=O)c1ccc(-c2nn(Cc3ccccc3)c3ccccc23)o1`, the inhibition entry in the data set on Osteoclast [2] and in the data set with Osteoclast [8] was “Dose-dependent effect” throughout. Moreover, the inhibition entry (with RAW264.7; in data set [3]; in the data set on Mus musculus [6]; with Mus musculus [9]; in the data set with Mus musculus [10]; in [11]) was “Active” throughout. Moreover, the inhibition entry (in the data set on Mus musculus [12]; in [14]; in the data set on Mus musculus [16]; in the data set with Mus musculus [17]) was “Active” in each case. The inhibition at 10 µM in the data set with Osteoclast [4] was above 75%; in the data set “cells” it was above 90%. For the same compound, the Activity entry in data set [5], in [7] and in data set [13] was “Non-toxic” each time. The result with Osteoclast [15] was inactive.
